Measured values as given in ChEMBL document CHEMBL5150059, “Transcriptional Inhibition of MicroRNA miR-122 by Small Molecules Reduces Hepatitis C Virus Replication in Liver Cells” (J Med Chem, 2022).
The source made the active and inactive calls. No cut-off for these calls is given here.

What was measured:
[1] = system: microRNA 122; assay: Inhibition of miR-122 in human Huh-7 cells expressing renilla luciferase gene assessed as relative luciferase unit after 48 hrs by dual luciferase assay relative to control; type: cell-based; set-up: concentration or dose not given beside the values
In short: (§1)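 Huh7-miR122 stable line (miR-122 site in the Renilla luciferase 3′ UTR, kept in 500 μg/mL G418), seeded 15,000/well. After overnight incubation, treated 48 h with compound or DMSO (0.1% final) in triplicate. Renilla and firefly read by dual luciferase; Renilla normalized to firefly. Dose–response used for EC50.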

[2] = system: Renilla; assay: Inhibition of recombinant renilla luciferase at 10 uM using coelenterazine as substrate incubated for 10 mins by luminescence based microplate reader analysis relative to control; values are per cent of control
[3] = Binding affinity to recombinant C-terminal His-tagged […] (147 to 377 residues) (unknown origin) expressed in Escherichia coli by spectrofluorometer analysis; set-up: species or system Homo sapiens
In short: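 His-tagged HNF4α ligand-binding domain (aa 147–377) expressed and purified from E. coli. 200 nM protein in PBS pH 7.4 titrated with increasing compound at 25 °C. Intrinsic Trp/Tyr fluorescence read at 330 nm (excitation 280 nm), corrected for buffer and ligand alone. Intensity change versus concentration fitted to Hill equation for KD. Two independent experiments.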

[4] = system: HEK293; assay: Inhibition of […] (unknown origin) transfected in HEK293 cells coexpressing CYP26A1 assessed as reduction in luciferase expression at 25 uM after 48 hrs dual luciferase assay; type: cell-based; conditions: Homo sapiens
In short: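 HEK293T cells (no endogenous HNF4α) co-transfected for 4 h with CYP26A1 promoter–firefly luciferase reporter, HNF4α expression plasmid and Renilla control plasmid. Then treated 48 h with 25 μM compound or DMSO (0.25% final). Read by dual luciferase assay, normalized to DMSO.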

[5] = Effect on non-miR-122 pathway in human Huh-7 cells harboring psi-check empty vector assessed as increase in luminescence at 10 uM after 48 hrs by dual luciferase assay relative to control; type: functional
In short: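 Huh7 cells transfected with psiCHECK-empty reporter (miR-122 site replaced by a non-targeted linker) for 2 h. Medium then replaced with compound at 10 μM or DMSO (0.1% final), in triplicate. Renilla/firefly read by dual luciferase after 48 h, normalized to DMSO. At least three independent experiments, mean ± SD.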

[6] = target: microRNA 122; assay: Inhibition of miR-122 in human Huh-7 cells expressing renilla luciferase gene after 48 hrs by dual luciferase assay; type: cell-based; in short: as §1
[7] = system: microRNA 122; assay: Inhibition of miR-122 in human Huh-7 cells assessed as reduction in mature miR-122 levels at 25 uM after 48 hrs by RT-qPCR analysis; type: cell-based
In short: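 Huh7 cells treated 48 h with 25 μM compound or 0.1% DMSO, then total RNA isolated. 15 ng reverse-transcribed with TaqMan miRNA RT primers for miR-122 or RNU19. TaqMan qPCR run over 40 cycles in triplicate. Relative level from 2^−ΔΔCt versus RNU19 and DMSO. Three independent experiments.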

[8] = system: microRNA 122; assay: Inhibition of miR-122 in human Huh-7 cells assessed as reduction in E-cadherin expression at 25 uM incubated for 48 hrs by Western blot analysis; type: cell-based
In short: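 Huh7 cells treated 48 h at 37 °C with compound or DMSO (0.1% final), then lysed and run on 10% SDS-PAGE. Transferred to PVDF, blocked in 5% BSA/TBST. Probed overnight at 4 °C with anti-E-cadherin or anti-GAPDH (1:1000), then HRP anti-rabbit (1:2500), and detected by chemiluminescence. GAPDH used as internal control.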

[9] = system: microRNA 122; assay: Inhibition of miR-122 in human Huh-7 cells assessed as reduction in primary miR-122 expression at 25 uM incubated for 48 hrs by RT-qPCR analysis; type: cell-based
In short: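 Huh7 cells treated 48 h with 25 μM compound or 0.1% DMSO. 50 ng total RNA reverse-transcribed with iScript. TaqMan qPCR run for pri-miR-122 and GAPDH in triplicate. Relative level from 2^−ΔΔCt normalized to GAPDH and DMSO. Three independent experiments.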

[10] = system: Huh-7; assay: Inhibition of pGL3-miR-122 (unknown origin) promotor activity transfected in human Huh-7 cells at 25 uM after 48 hrs by Bright-glo luciferase assay; type: cell-based
In short: (§2)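 Huh7 cells transfected 3 h with pGL3-miR122 promoter–firefly reporter, parent or with transcription-factor site mutated/deleted. Then treated 48 h with 25 μM compound or 0.1% DMSO, in triplicate. Read by Bright-Glo luminescence; XTT viability assayed in parallel. Luminescence divided by viability, normalized to DMSO per reporter. Three independent experiments.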

[11] = system: Huh-7; assay: Inhibition of pGL3-miR-122 (unknown origin) promotor activity transfected in Huh-7 cells harboring HNF1alpha mutant assessed as reduction in luciferase activity at 25 uM after 48 hrs by Bright-glo luciferase assay; type: cell-based; in short: as §2
[12] = system: Huh-7; assay: Inhibition of pGL3-miR-122 (unknown origin) promotor activity transfected in Huh-7 cells harboring HNF3beta mutant assessed as reduction in luciferase activity at 25 uM after 48 hrs by Bright-glo luciferase assay; type: cell-based; in short: as §2
[13] = system: Huh-7; assay: Inhibition of pGL3-miR-122 (unknown origin) promotor activity transfected in Huh-7 cells harboring HNF6 mutant assessed as reduction in luciferase activity at 25 uM after 48 hrs by Bright-glo luciferase assay; type: cell-based; in short: as §2
[14] = system: Huh-7; assay: Inhibition of pGL3-miR-122 (unknown origin) promotor activity transfected in Huh-7 cells harboring AP-1 mutant assessed as reduction in luciferase activity at 25 uM after 48 hrs by Bright-glo luciferase assay; type: cell-based; in short: as §2
[15] = system: Huh-7; assay: Inhibition of pGL3-miR-122 (unknown origin) promotor activity transfected in Huh-7 cells harboring HNF4alpha mutant by measuring reversal of mir-122 activity at 25 uM after 48 hrs by Bright-glo luciferase assay; type: cell-based; in short: as §2
[16] = system: Hepatitis C virus; assay: Antiviral activity against HCV infected in human Huh7.5 cells assessed as reduction in viral RNA expression at 10 uM pretreated for 1 hr followed by viral infection and measured after 48 hrs by RT-qPCR analysis; type: functional, Hepacivirus hominis; set-up: scale not given: the % may be the effect or the level left; conditions: time 49 hrs
In short: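 Huh7.5 cells pretreated 1 h with compound (10 μM) or DMSO, then infected with HCV (MOI 0.5) in compound-containing DMEM; medium replaced with compound medium at 5 h post-infection. At 48 h post-infection, RNA extracted. HCV and 18S RNA copy numbers quantified by RT-qPCR against standards. HCV RNA normalized to 18S, then to DMSO control.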

[17] = system: Huh-7; assay: Cytotoxicity against human Huh-7 cells assessed as reduction in cell viability at 10 to 25 uM after 48 hrs by XTT assay; type: toxicity, cell-based; conditions: huh-7, 48 h, dose 10-25 µM
In short: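 Huh7 cells given compound for 48 h, then XTT reagent activated with menadione. Absorbance at 450 nm minus 630 nm read immediately and after 4 h; viability taken as the difference between the two readings.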

Row | residual activity [2] | SMILES | Activity [1] | further results
1 | 87% | COc1cc(C)c(C(C)C)cc1S(=O)(=O)n1ccc(C)c1 | 57% | –
2 | 100% | COc1cc(C)c(C(C)C)cc1S(=O)(=O)N(C)c1cc(C)ccc1C | 77% | Activity [5]: 245%
3 | 100% | COc1cc(C)c(C(C)C)cc1S(=O)(=O)N(C)c1cccc(C)n1 | 107% | Activity [5]: 117%
4 | 8% | COc1cc(C)c(C(C)C)cc1S(=O)(=O)Nc1ccccn1 | 88% | –
5 | 93% | COc1cc(C)c(C(C)C)cc1S(=O)(=O)N(C)c1cccc(C)c1C | 80% | Activity [5]: 225%
6 | 100% | COc1cc(C)c(C(C)C)cc1S(=O)(=O)N(C)c1ccc(C)cc1 | 82% | Activity [5]: 218%
7 | 17% | COc1cc(C)c(C(C)C)cc1S(=O)(=O)Nc1ncccc1C | 135% | –
8 | 100% | COc1cc(C)c(C(C)C)cc1S(=O)(=O)N(C)c1ncccc1C | 64% | Activity [5]: 87%
9 | 2% | COc1cc(C)c(C(C)C)cc1S(=O)(=O)Nc1cccc(C)n1 | 89% | –
10 | 100% | COc1cc(C)c(C(C)C)cc1S(=O)(=O)N(C)c1ccccc1C | 104% | Activity [5]: 90%; EC50 [6]: 11 µM; inhibition [7]: 38%; inhibition [8]: Active; inhibition [9]: 59%; Activity [10]: Active; inhibition [11]: Active; inhibition [12]: Active; inhibition [13]: Active; inhibition [14]: Active; inhibition [15]: 64%; Kd [3]: 0.439 µM; inhibition [4]: 50%; Activity [16]: 88%; Activity [17]: Non-Toxic
11 | 80% | COc1cc(C)c(C(C)C)cc1S(=O)(=O)n1cnc(C)c1 | 100% | Activity [5]: 127%
12 | 100% | COc1cc(C)c(C(C)C)cc1S(=O)(=O)N(C)c1ccccn1 | 89% | Activity [5]: 88%
13 | 45% | COc1cc(C)c(C(C)C)cc1S(=O)(=O)n1cnc2ccccc21 | 75% | –
14 | 78% | COc1cc(C)c(C(C)C)cc1S(=O)(=O)N(C)c1cccc(C)c1 | 122% | Activity [5]: 103%

The next lines start with the compound.

Row | SMILES | residual activity [2] | Activity [1] | further results
15 | CCc1nccn1S(=O)(=O)c1cc(C(C)C)c(C)cc1OC | – | 40% | –
16 | Cc1ccc([N+](=O)[O-])cc1S(=O)(=O)n1c(C)nc2ccccc21 | – | – | Kd [3]: 0.832 µM; inhibition [4]: 50%
17 | COc1cc(C)c(C(C)C)cc1S(=O)(=O)Nc1ccccc1C | – | 32% | –
18 | COc1cc(C)c(C)cc1S(=O)(=O)n1cnc(C)c1 | – | 32% | –
19 | COc1cc(C)c(C(C)C)cc1S(=O)(=O)n1ccc2ccccc21 | 94% | 55% | –
20 | COc1cc(C)c(C(C)C)cc1S(=O)(=O)n1ccnc1 | – | 33% | –
21 | COc1cc(C)c(C(C)C)cc1S(=O)(=O)n1ccc(C)n1 | – | 44% | –
22 | CCOc1cc(C)c(C(C)C)cc1S(=O)(=O)n1cnc(C)c1 | 70% | 74% | –
23 | COc1cc(C)c(C(C)C)cc1S(=O)(=O)n1cnc(Cl)c1Cl | – | 4% | –
24 | COc1cc2c(cc1S(=O)(=O)n1cnc(C)c1)CCCC2 | – | 33.3% | –
25 | COc1cc(C)c(C(C)C)cc1S(=O)(=O)n1cc(C)cn1 | – | 32% | –
26 | COc1cc(C)ccc1S(=O)(=O)n1cnc(C)c1 | 80% | 24% | –
27 | C#CCOc1cc(C)c(C(C)C)cc1S(=O)(=O)n1cnc(C)c1 | 97% | 50% | –
28 | COc1cc(C)c(C(C)C)cc1S(=O)(=O)Nc1ccccc1 | – | 47% | –
29 | COc1cc(C)c(C(C)C)cc1S(=O)(=O)n1cccc1 | – | 29% | –
30 | COc1cc(C)c(C(C)C)cc1S(=O)(=O)N(C)C | – | 42% | –
31 | COc1cc(C)c(C(C)C)cc1S(=O)(=O)n1cnc(-c2ccccc2)c1 | – | 35% | –
32 | COc1cc(C)c(C(C)C)cc1S(=O)(=O)n1cnc([N+](=O)[O-])c1 | 67% | 61.1% | –
33 | CCNS(=O)(=O)c1cc(C(C)C)c(C)cc1OC | – | 42% | –
